Results from the EternaBench riboswitch data.

Test system: MS2 coat protein
Experiment: apparent Kd, MS2 coat protein; higher = weaker binding; RNA-MaP array; tryptophan 2.4 mM where present
Method in brief: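 The apparent Kd comes from binding curves fitted cluster by cluster, filtered, and summarised as a median. Those curves followed SNAP-549-labelled MS2 coat protein from 0.7 or 1.5 nM, doubling to 3 µM, on Illumina sequencing-chip clusters where stalled E. coli RNA polymerase had transcribed the designs, without and then with constant ligand. The buffer was 100 mM Tris-HCl pH 7.5, 80 mM KCl, 4 mM MgCl2, BSA, DTT, yeast tRNA and Tween-20, and green signal was normalised to red-channel RNA signal and control-cluster median Fmax.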

[1] = designed as: OFF switch for tryptophan, no ligand
[2] = ligand present: tryptophan, designed as: OFF switch for tryptophan
[3] = designed as: ON switch for tryptophan, no ligand
[4] = ligand present: tryptophan, designed as: ON switch for tryptophan

Sequence: GCCGCGGCCGGAAUAAACAUGGGUAAAUAACGAGGACCGGUACGGCCGCCACUCGAGAUAAAUAACAUGAGGAUCACCCAUGUAC
- apparent Kd [1]: 163 nM
- apparent Kd [2]: 80.3 nM

Sequence: GCUAGGUCAUCGGCCGCCACUAACGAUGGCUCCGACAUGAGGAUCACCCAUGUGCCACAUGCGCAUAGGACCGGGAUGACCUAGC
- apparent Kd [3]: 18.5 nM
- apparent Kd [4]: 14.3 nM

Sequence: GCUGUGAAGUCGGCCGCCACUGGUUAGUUUUACCUCAUGUAACAUGAGGAUCACCCAUGUAAUUUCAGGACCGGGACAACAGCAA
- apparent Kd [1]: 278 nM
- apparent Kd [2]: 852 nM

Sequence: GGCACAUAGUCGGCCGCCACUAGAUUUUAGUGGAAUAACAUGAGGAUCACCCAUGUAUUUGGGACUAGGACCGGGACUAUGUGCC
- apparent Kd [1]: 32.8 nM
- apparent Kd [2]: 22.2 nM

Sequence: GGUUACUCUACGGCCGCCACUGUAAAGUAAAGAUUACUGUACAUGACAUGAGGAUCACCCAUGUACAGGACCGGGUAGUGUAACC
- apparent Kd [3]: 23.1 nM
- apparent Kd [4]: 21.5 nM

Sequence: GUGCCGCAUUCACAUGAGGAUCACCCAUGUCGAGGACCGGUACGGCCGCCACUCGACGUGCUUACAGGUCCUUUACGGCCCAAUA
- apparent Kd [1]: 38.1 nM
- apparent Kd [2]: 18.8 nM

Sequence: UACUUGCUGACGGCCGCCACUAGUACAUGAGGAUCACCCAUGUACGGUCGCCCGGUGUGAUCCACUAGGACCGGGUCAGCAAGAU
- apparent Kd [1]: 38.3 nM
- apparent Kd [2]: 124 nM

Sequence: UAUCGUCAGACGGCCGCCACUAGAACAUGAGGAUCACCCAUGUAGGUCCUAGAUUCCUCAAUAACUAGGACCGGGUCUGACGAAU
- apparent Kd [1]: 140 nM
- apparent Kd [2]: 97.3 nM

Sequence: UUCACAUGGUAUGAAUAUACAUAUAAGAAACGAGGACCGGUACGGCCGCCACUCGUGCCGGAAACAUGAGGAUCACCCAUGUGUU
- apparent Kd [1]: 63.5 nM
- apparent Kd [2]: 58.5 nM

Sequence: UUGCCCAGUACGGCCGCCACUGUGUGCAGGGAGCCCAGGUCCACAUGAGGAUCACCCAUGUACAACAGGACCGGGUACUUGCAAU
- apparent Kd [1]: 9.36 nM
- apparent Kd [2]: 10.6 nM
